pEC50: −log10 of the molar value. ≈ marks a conversion by molar mass, not a printed value. Calls of active or inactive are those of the source. The rule behind the calls is not given here.
Key:
[1] = Kinetic solubility in isotonic phosphate buffer at pH 6.5 by nephelometry; type: physicochemical; conditions: read-out: Kinetic_solubility
Outline: (§1)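 Compound dissolved in DMSO and added to 0.01 M HCl (pH 2) or pH 6.5 isotonic phosphate buffer, 1% final DMSO. Solubility range determined by nephelometry.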

[2] = Apparent volume of distribution in Sprague-Dawley rat at 8.8 mg/kg, iv; type: ADME, organism-based; design: dose 8.8 mg/kg, route intravenous; conditions: in vivo, read-out: Vz
[3] = Kinetic solubility in 0.01M HCl buffer at pH 2.0 by nephelometry; type: physicochemical; conditions: read-out: Kinetic_solubility; outline: as §1
[4] = test system: Respiratory syncytial virus; assay: Antiviral activity against respiratory syncytial virus A2 by yield reduction assay; type: functional, organism-based
[5] = test system: Respiratory syncytial virus; assay: Antiviral activity against respiratory syncytial virus B1 infected in human Hep2 cells assessed as reduction in virus-induced cytopathic effect after 5 days by MTT assay; type: functional, organism-based; conditions: B1, HEp-2, 120 h
[6] = test system: Respiratory syncytial virus; assay: Resistance index, ratio of EC50 for drug resistant respiratory syncytial virus Long expressing F protein Q494L mutant to EC50 for wild type Respiratory syncytial virus Long
[7] = Oral bioavailability in Sprague-Dawley rat at 19 mg/kg; type: ADME, organism-based; conditions: in vivo
Outline: (§2)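 Male Sprague Dawley rats, n = 2, oral dose as suspension in hydroxypropylmethylcellulose, in carboxymethylcellulose, or in 0.5% HPMC/0.5% benzyl alcohol/0.4% Tween80. Cmax (µM), T1/2 and F (%) derived from plasma levels.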

[8] = test system: Respiratory syncytial virus; assay: Antiviral activity against respiratory syncytial virus A2 infected in human Hep2 cells assessed as reduction in virus-induced cytopathic effect after 5 days by MTT assay; type: functional, organism-based; conditions: A2, HEp-2, 120 h
Outline: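 HEp2 cells (1.0 × 10⁴/well) infected at low moi (RSV A2 at moi 0.01) and added to serial compound dilutions; incubated 5 days at 37 °C, 5% CO₂. CPE read by MTT (1 mg/ml) metabolism after 2 h incubation.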

[9] = Lipophilicity, log D of the compound at pH 7.4 by chromatography; type: physicochemical; conditions: buffer
Outline: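 Effective logD measured chromatographically on an LC-ABZ column, octanol-saturated mobile phase at pH 7.4.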

[10] = test system: Respiratory syncytial virus; assay: Resistance index, ratio of EC50 for VP-14637 resistant respiratory syncytial virus Long expressing F protein D489Y mutant to EC50 for wild type Respiratory syncytial virus Long
[11] = test system: Respiratory syncytial virus; assay: Antiviral activity against respiratory syncytial virus A2 assessed as inhibition of early virus replication cycle by time of addition assay; type: functional, organism-based
[12] = test system: Respiratory syncytial virus; assay: Antiviral activity against respiratory syncytial virus Long infected in human Hep2 cells assessed as reduction in virus-induced cytopathic effect after 5 days by MTT assay; type: functional, organism-based; conditions: HEp-2, 120 h
[13] = Plasma clearance in Sprague-Dawley rat at 8.8 mg/kg, iv; type: ADME, organism-based; design: dose 8.8 mg/kg, route intravenous
[14] = test system: Respiratory syncytial virus; assay: Antiviral activity against respiratory syncytial virus A2 by plaque reduction assay; type: functional, organism-based
[15] = Cmax in Sprague-Dawley rat at 19 mg/kg, po; type: ADME, organism-based; design: dose 19 mg/kg, route oral; conditions: in vivo; outline: as §2
[16] = Elimination half life in Sprague-Dawley rat at 8.8 mg/kg, iv; type: ADME, organism-based; design: dose 8.8 mg/kg, route intravenous; conditions: in vivo, read-out: beta t1/2 (converted)
[17] = Oral bioavailability in dog; type: ADME, organism-based, Canis lupus familiaris; conditions: in vivo
[18] = Elimination half life in Sprague-Dawley rat at 19 mg/kg, po; type: ADME, organism-based; design: dose 19 mg/kg, route oral; conditions: in vivo, read-out: beta t1/2 (converted); outline: as §2
[19] = test system: Respiratory syncytial virus; assay: Resistance index, ratio of EC50 for drug resistant respiratory syncytial virus B1 expressing F protein L141F mutant to EC50 for wild type Respiratory syncytial virus B1; type: functional
[20] = Half life in Sprague-Dawley rat at 21 mg/kg, po; type: ADME, organism-based; design: dose 21 mg/kg, route oral; conditions: in vivo
Outline: (§3)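 Male Sprague Dawley rats, n = 2, oral dose as suspension with carboxymethylcellulose. Cmax (µM), T1/2 and F (%) derived from plasma levels.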

[21] = Oral bioavailability in Sprague-Dawley rat at 21 mg/kg; type: ADME, organism-based; conditions: in vivo; outline: as §3
[22] = Total clearance in Sprague-Dawley rat at 2.1 mg/kg, iv; type: ADME, organism-based; design: dose 2.1 mg/kg, route intravenous; conditions: in vivo
Outline: (§4)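 Male Sprague Dawley rats given one IV dose. 3.1 mg/kg: n = 1, in 40% propylene glycol, 10% ethanol and 0.4% Tween80 in water. 2.1 mg/kg: n = 2, in 20 mM citrate (pH 2.6) with 5% glucose and 10% DMSO. Total clearance, Vz and T1/2 derived from plasma levels.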

[23] = Elimination half life in Sprague-Dawley rat at 2.1 mg/kg, iv; type: ADME, organism-based; design: dose 2.1 mg/kg, route intravenous; conditions: in vivo, read-out: beta t1/2 (converted); outline: as §4
[24] = Apparent volume of distribution in Sprague-Dawley rat at 2.1 mg/kg, iv; type: ADME, organism-based; design: dose 2.1 mg/kg, route intravenous; conditions: in vivo, read-out: Vz; outline: as §4
[25] = Cytotoxicity against human Hep2 cells assessed as reduction in cell viability after 5 days by MTT assay; type: cell-based, HEp-2
Outline: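 Uninfected HEp2 cells (1.0 × 10⁴/well) exposed to serial compound dilutions for 5 days at 37 °C, 5% CO₂. Viability read by MTT (1 mg/ml) metabolism after 2 h incubation.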

[26] = Cmax in Sprague-Dawley rat at 21 mg/kg, po; type: ADME, organism-based; design: dose 21 mg/kg, route oral; conditions: in vivo; outline: as §3
[27] = Total clearance in Sprague-Dawley rat at 3.1 mg/kg, iv; type: ADME, organism-based; design: dose 3.1 mg/kg, route intravenous; conditions: in vivo; outline: as §4
[28] = Oral bioavailability in Sprague-Dawley rat at 18 mg/kg; type: ADME, organism-based; conditions: in vivo; outline: as §3
[29] = Half life in Sprague-Dawley rat at 18 mg/kg, po; type: ADME, organism-based; design: dose 18 mg/kg, route oral; conditions: in vivo; outline: as §3
[30] = Elimination half life in Sprague-Dawley rat at 3.1 mg/kg, iv; type: ADME, organism-based; design: dose 3.1 mg/kg, route intravenous; conditions: in vivo, read-out: beta t1/2 (converted); outline: as §4
[31] = Apparent volume of distribution in Sprague-Dawley rat at 3.1 mg/kg, iv; type: ADME, organism-based; design: dose 3.1 mg/kg, route intravenous; conditions: in vivo, read-out: Vz; outline: as §4
[32] = Cmax in Sprague-Dawley rat at 18 mg/kg, po; type: ADME, organism-based; design: dose 18 mg/kg, route oral; conditions: in vivo; outline: as §3
[33] = Apparent volume of distribution in Sprague-Dawley rat at 5.1 mg/kg, iv; type: ADME, organism-based; design: dose 5.1 mg/kg, route intravenous; conditions: in vivo, read-out: Vz
[34] = Elimination half life in Sprague-Dawley rat at 5.1 mg/kg, iv; type: ADME, organism-based; design: dose 5.1 mg/kg, route intravenous; conditions: in vivo, read-out: beta t1/2 (converted)
[35] = Plasma clearance in Sprague-Dawley rat at 5.1 mg/kg, iv; type: ADME, organism-based; design: dose 5.1 mg/kg, route intravenous
[36] = Elimination half life in Sprague-Dawley rat at 1.1 mg/kg, iv; type: ADME, organism-based; design: dose 1.1 mg/kg, route intravenous; conditions: in vivo, read-out: beta t1/2 (converted)
[37] = Cmax in Sprague-Dawley rat at 20 mg/kg, po; type: ADME, organism-based; design: dose 20 mg/kg, route oral; conditions: in vivo; outline: as §2
[38] = Elimination half life in Sprague-Dawley rat at 20 mg/kg, po; type: ADME, organism-based; design: dose 20 mg/kg, route oral; conditions: in vivo, read-out: beta t1/2 (converted); outline: as §2
[39] = Oral bioavailability in Sprague-Dawley rat at 20 mg/kg; type: ADME, organism-based; conditions: in vivo; outline: as §2
[40] = test system: Respiratory syncytial virus; assay: Potency shift index, ratio of EC50 for respiratory syncytial virus A2 infected in human Hep2 in presence of 1.5 mg/mL Alpha-1-acid glycoprotein to EC50 for respiratory syncytial virus A2 infected in human Hep2 in absence of Alpha-1-acid glycoprotein; type: functional
[41] = Apparent volume of distribution in Sprague-Dawley rat at 1.1 mg/kg, iv; type: ADME, organism-based; design: dose 1.1 mg/kg, route intravenous; conditions: in vivo, read-out: Vz
[42] = Plasma clearance in Sprague-Dawley rat at 1.1 mg/kg, iv; type: ADME, organism-based; design: dose 1.1 mg/kg, route intravenous
[43] = Apparent volume of distribution in Sprague-Dawley rat at 0.9 mg/kg, iv; type: ADME, organism-based; design: dose 0.9 mg/kg, route intravenous; conditions: in vivo, read-out: Vz
[44] = Elimination half life in Sprague-Dawley rat at 0.9 mg/kg, iv; type: ADME, organism-based; design: dose 0.9 mg/kg, route intravenous; conditions: in vivo, read-out: beta t1/2 (converted)
Plasma [45] = assay: Drug metabolism in iv dosed Sprague-Dawley rat plasma assessed as formation of pyridine N-oxides level; type: ADME, organism-based; conditions: in vivo
[46] = Drug metabolism in iv dosed Sprague-Dawley rat urine assessed as formation of pyridine N-oxides level; type: ADME, organism-based; conditions: in vivo
[47] = Drug metabolism in orally dosed Sprague-Dawley rat urine assessed as formation of pyridine N-oxides level; type: ADME, organism-based; conditions: in vivo, po
Plasma [48] = assay: Drug metabolism in orally dosed Sprague-Dawley rat plasma assessed as formation of pyridine N-oxides level; type: ADME, organism-based; conditions: in vivo, po
[49] = Plasma clearance in Sprague-Dawley rat at 0.9 mg/kg, iv; type: ADME, organism-based; design: dose 0.9 mg/kg, route intravenous

O=C(c1cccnc1)N1CCN2C(=O)c3ccncc3[C@]12c1ccc(Cl)cc1 [BTA-9881]
solubility kinetic [1]: 50 µg/mL (≈ 128 µM)
Vd [2]: 1.7 L/kg
solubility kinetic [3]: > 100 µg/mL
Activity [4]: Active
pEC50 [5]: 6.80
Ratio EC50 [6]: 40
bioavailability [7]: 100%
pEC50 [8]: 7.32
chromatographic logD [9]: 2.1
Ratio EC50 [10]: >1800
Activity [11]: Active
pEC50 [12]: 7.23
clearance [13]: 4.5 mL/min/kg
Activity [14]: Active
Cmax [15]: 23 µM
half-life [16]: 4.5 h
bioavailability [17]: 100%
half-life [18]: 4.5 h
Ratio EC50 [19]: >100

O=C(c1ccc(F)nc1)N1CCN2C(=O)c3cc[n+]([O-])cc3C12c1ccc(Cl)cc1 (racemic)
pEC50 [8]: 6.82
half-life [20]: 20 h
bioavailability [21]: 85%
clearance [22]: 7.9 mL/min/kg
half-life [23]: 1.7 h
Vd [24]: 1.2 L/kg
CC50 at 120 h [25]: > 17000 nM
Cmax [26]: 2.5 µM

Cn1cc(C(=O)N2CCN3C(=O)c4cc[n+]([O-])cc4[C@@]32c2ccc(Cl)cc2)c(C(F)(F)F)n1
clearance [27]: 2.2 mL/min/kg
pEC50 [8]: 8.00
bioavailability [28]: 57%
half-life [29]: 11 h
half-life [30]: 11 h
Vd [31]: 2.1 L/kg
Cmax [32]: 9.3 µM
CC50 at 120 h [25]: > 5000 nM

O=C(c1ccc(F)nc1)N1CCN2C(=O)c3ccncc3[C@]12c1ccc(Cl)cc1
solubility kinetic [1]: 25 µg/mL (≈ 61.2 µM)
solubility kinetic [3]: > 100 µg/mL
Vd [33]: 3.8 L/kg
pEC50 [5]: 6.54
bioavailability [7]: 75%
pEC50 [8]: 7.12
chromatographic logD [9]: 2.7
half-life [34]: 11 h
pEC50 [12]: 6.89
Cmax [15]: 8.8 µM
clearance [35]: 4.3 mL/min/kg
half-life [18]: 9.3 h

O=C(c1ccco1)N1CCN2C(=O)c3ccncc3C12c1ccc(Cl)cc1 (racemic)
solubility kinetic [1]: > 100 µg/mL
half-life [36]: 2.4 h
Cmax [37]: 0.44 µM
half-life [38]: 2.8 h
solubility kinetic [3]: 50 µg/mL (≈ 132 µM)
pEC50 [5]: 6.77
bioavailability [39]: 21%
pEC50 [8]: 6.92
chromatographic logD [9]: 2.8
pEC50 [12]: 6.43
Ratio EC50 [40]: 3.6
Vd [41]: 8.7 L/kg
clearance [42]: 79 mL/min/kg
CC50 at 120 h [25]: > 19000 nM

Cn1cc(C(=O)N2CCN3C(=O)c4ccncc4C32c2ccc(Cl)cc2)c(C(F)(F)F)n1 (racemic)
Vd [43]: 1.9 L/kg
half-life [44]: 5.6 h
Drug metabolism (Plasma [45]): metabolite_detected
bioavailability [7]: 38%
pEC50 [8]: 7.51
Drug metabolism [46]: metabolite_detected
Ratio EC50 [40]: 4.3
Drug metabolism [47]: metabolite_detected
Cmax [15]: 3.6 µM
Drug metabolism (Plasma [48]): metabolite_detected
clearance [49]: 4 mL/min/kg
half-life [18]: 7.1 h
CC50 at 120 h [25]: > 16000 nM

Reference: ChEMBL document CHEMBL3393003, “1,2,3,9b-Tetrahydro-5H-imidazo[2,1-a]isoindol-5-ones as a new class of respiratory syncytial virus (RSV) fusion inhibitors. Part 2: identification of BTA9881 as a preclinical candidate” (Bioorg Med Chem Lett, 2015)
